Assay results as given in ChEMBL document CHEMBL2331435, “Structure-activity relationship study of vitamin k derivatives yields highly potent neuroprotective agents” (J Med Chem, 2013).
The source made the active and inactive calls. No cut-off for these calls is given here.

Columns and labels:
HT-22 [1] = test: Neuroprotective activity in mouse HT22 cells assessed as prevention from glutamate-induced oxidative cell death by MTS assay; format: functional
Method in brief: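 HT22 cells grown in high-glucose DMEM with 10% FBS and antibiotic-antimycotic at 37°C, 5% CO2. Seeded at 5.0 × 10^3 cells/well overnight, then given 10 mM glutamate (final) plus compound from DMSO stock. MTS added 24 h after treatment, 2 h at 37°C, A490 read. Viability taken as % of untreated cells. PC50 from 12-point titrations; experiments repeated at least four times.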

HT-22 [2] = test: Neuroprotective activity in mouse HT22 cells assessed as reduction of glutamate-induced mitochondrial superoxide generation at 250 nM after 8 hrs by MitoSOX RED staining-based fluorescence microscopic analysis; format: functional, cell-based
Method in brief: (§1)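 HT22 cells were given 10 mM glutamate plus compound for 8 h, then co-stained with MitoSOX Red (5 μM final) and Mitotracker Deep Red (10 nM final) for 20 min. Cells were washed twice with HBSS and imaged live by fluorescence microscopy in HBSS.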

HT-22 [3] = test: Antioxidant activity in mouse HT22 cells assessed as reduction in glutamate-induced upregulation of HO1 gene expression at 250 nM after 16 hrs by qRT-PCR analysis relative to untreated control; format: functional, cell-based
Method in brief: (§2)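 HT22 cells were seeded at 3.0 × 10^5 per well and cultured overnight, then treated with or without 10 mM glutamate plus compound (DMSO stock) for 16 h. Cells were trypsinized and washed in cold Ca/Mg-free HBSS. HO-1 and NQO-1 mRNA were measured by qRT-PCR with β2-microglobulin as reference gene, and fold change was calculated by the Livak method.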

[4] = target: T1, Serine/threonine-protein phosphatase PGAM5, mitochondrial (Mus musculus) (UniProt Q8BX10); test: Inhibition of glutamate-induced increase in lower band of PGAM5 in mouse HT22 cells at 500 nM after 16 hrs by Western blotting analysis; format: cell-based; conditions: HT-22
T1 sequence (whole entry): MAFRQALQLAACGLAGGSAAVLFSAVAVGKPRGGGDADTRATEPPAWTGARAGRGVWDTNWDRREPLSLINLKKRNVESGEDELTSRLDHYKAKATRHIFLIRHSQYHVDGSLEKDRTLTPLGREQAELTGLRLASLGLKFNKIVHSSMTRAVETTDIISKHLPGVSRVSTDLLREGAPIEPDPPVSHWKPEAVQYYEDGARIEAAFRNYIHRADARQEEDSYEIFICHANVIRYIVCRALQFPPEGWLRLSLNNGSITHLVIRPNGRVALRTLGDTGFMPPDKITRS
Method in brief: (§3)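 HT22 cells were treated with 10 mM glutamate plus compound for 16 h, harvested, and lysed in low-salt buffer (50 mM Tris-HCl pH 7.4, 150 mM NaCl, 10% glycerol, Triton X-100, protease/phosphatase inhibitors) for 30 min with a brief sonication. Lysates were run on 4–12% gels and immunoblotted for phospho-Drp1 Ser637, total Drp1, PGAM5, actin and α-tubulin, then analyzed by densitometry.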

HT-22 [5] = test: Antioxidant activity in mouse HT22 cells assessed as prevention of glutamate-induced intracellular accumulation of free radicals at 250 nM after 8 hrs by spectrofluorometric analysis; format: functional, cell-based
Method in brief: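 HT22 cells were seeded at 5.0 × 10^3 per well and cultured overnight, then given 10 mM glutamate plus compound for 8 h. Rho123 was added at 5 μM final for 20 min, cells were washed twice with HBSS, and oxidized Rho123 fluorescence was read at 500 nm excitation and 536 nm emission.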

HT-22 [6] = test: Antioxidant activity in mouse HT22 cells assessed as reduction in glutamate-induced upregulation of HO1 gene expression at 250 nM after 16 hrs by qRT-PCR analysis relative to glutamate-treated control; format: functional, cell-based; method in brief: as §2
[7] = Neurotoxicity in mouse HT22 cells assessed as cell viability after 24 hrs by MTS assay; format: toxicity, cell-based, HT-22; conditions: read-out: TC50
Method in brief: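 HT22 cells were seeded at 5.0 × 10^3 per well, cultured overnight, and treated with a range of compound concentrations without glutamate for 24 h. MTS was added for 2 h and absorbance read at 490 nm. Viability was expressed as percent of untreated cells, and TC50 was fit from titration curves (7- or 12-point, n = 3–4).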

HT-22 [8] = test: Neuroprotective activity in mouse HT22 cells assessed as reduction of glutamate-induced mitochondrial fragmentation at 250 nM after 8 hrs by Mitotracker DR staining-based fluorescence microscopic analysis; format: functional, cell-based; method in brief: as §1
[9] = target: Dynamin-1-like protein (Mus musculus) (UniProt Q8K1M6); test: Inhibition of glutamate-induced decrease in DRP1 phosphorylation at serine 637 in mouse HT22 cells at 500 nM after 16 hrs by Western blotting analysis; format: cell-based; conditions: HT-22; method in brief: as §3
Dynamin-1-like protein (Mus musculus), sequence (Q8K1M6 whole entry): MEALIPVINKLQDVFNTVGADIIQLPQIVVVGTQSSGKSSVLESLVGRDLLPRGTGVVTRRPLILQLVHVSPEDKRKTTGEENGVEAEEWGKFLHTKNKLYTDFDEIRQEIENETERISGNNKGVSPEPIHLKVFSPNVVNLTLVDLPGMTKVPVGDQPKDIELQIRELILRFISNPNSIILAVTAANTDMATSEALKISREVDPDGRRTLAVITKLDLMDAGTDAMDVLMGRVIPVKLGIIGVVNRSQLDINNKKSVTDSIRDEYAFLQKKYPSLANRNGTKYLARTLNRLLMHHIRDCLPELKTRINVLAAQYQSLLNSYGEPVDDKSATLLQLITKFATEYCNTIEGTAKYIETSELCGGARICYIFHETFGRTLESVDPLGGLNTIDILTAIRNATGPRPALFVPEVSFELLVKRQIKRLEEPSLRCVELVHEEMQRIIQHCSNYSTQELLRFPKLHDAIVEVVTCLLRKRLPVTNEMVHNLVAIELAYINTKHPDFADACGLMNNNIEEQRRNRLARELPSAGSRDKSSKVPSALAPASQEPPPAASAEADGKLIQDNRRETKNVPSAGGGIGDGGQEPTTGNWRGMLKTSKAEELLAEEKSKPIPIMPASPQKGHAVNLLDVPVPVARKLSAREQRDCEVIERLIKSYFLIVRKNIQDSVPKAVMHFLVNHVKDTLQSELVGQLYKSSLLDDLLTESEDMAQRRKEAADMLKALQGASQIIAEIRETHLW

HT-22 [10] = test: Antioxidant activity in mouse HT22 cells assessed as upregulation of HO1 gene expression at 250 nM after 16 hrs by qRT-PCR analysis in the absence of glutamate; format: functional, cell-based; method in brief: as §2
HT-22 [11] = test: Antioxidant activity in mouse HT22 cells assessed as upregulation of NQO1 protein expression 8 hrs by Western blotting analysis; format: functional, cell-based
[12] = tested on: Radical scavenging activity; test: Antioxidant activity assessed as DPPH free radical scavenging activity at 20 uM; format: functional
Method in brief: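 Test agents at 20 μM final, added to 100 μM DPPH in methanol; absorbance at 517 nm monitored immediately for 10 min. Trolox and ascorbic acid served as positive controls, and the rate of absorbance loss was taken as antioxidant potency.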

HT-22 [13] = test: Neuroprotective activity in mouse HT22 cells assessed as prevention from tBuOOH-induced oxidative cell death after 3 hrs by MTS assay; format: functional, cell-based
Method in brief: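 HT22 cells were seeded at 5.0 × 10^3 per well and cultured overnight, then exposed to 50 μM t-BuOOH (final) plus compound for 3 h. Medium was removed, cells were washed with HBSS and returned to normal medium. MTS was added 24 h after initial treatment, absorbance was read at 490 nm after 2 h, and viability was expressed as percent of untreated cells.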

HT-22 [14] = test: Antioxidant activity in mouse HT22 cells assessed as upregulation of NQO1 gene expression at 250 nM after 16 hrs by qRT-PCR analysis in the absence of glutamate; format: functional, cell-based; method in brief: as §2
HT-22 [15] = test: Antioxidant activity in mouse HT22 cells assessed as upregulation of HO1 protein expression 8 hrs by Western blotting analysis; format: functional, cell-based
HT-22 [16] = test: Antioxidant activity in mouse HT22 cells assessed as reduction in glutamate-induced upregulation of NQO1 gene expression at 250 nM after 16 hrs by qRT-PCR analysis relative to glutamate-treated control; format: functional, cell-based; method in brief: as §2
Mus musculus [17] = test: Toxicity in BALB/cByJ mouse assessed as biochemical parameters at 50 mg/kg, ip daily for 3 weeks measured 2 hrs after final injection; format: organism-based; parameters: dose 50 mg/kg, route intraperitoneal; conditions: in vivo
Mus musculus [18] = test: Toxicity in BALB/cByJ mouse assessed as outward signs of distress at 50 mg/kg, ip daily for 3 weeks measured 2 hrs after final injection; format: organism-based; parameters: dose 50 mg/kg, route intraperitoneal; conditions: in vivo
[19] = target: T1, Serine/threonine-protein phosphatase PGAM5, mitochondrial (Mus musculus); test: Inhibition of glutamate-induced increase in lower band of PGAM5 in mouse HT22 cells at 125 nM after 16 hrs by Western blotting analysis; format: cell-based; conditions: HT-22; method in brief: as §3
[20] = target: Dynamin-1-like protein (Mus musculus) (UniProt Q8K1M6); test: Inhibition of glutamate-induced decrease in DRP1 phosphorylation at serine 637 in mouse HT22 cells at 125 nM after 16 hrs by Western blotting analysis; format: cell-based; conditions: HT-22; method in brief: as §3
Mus musculus [21] = test: Toxicity in BALB/cByJ mouse assessed as outward signs of pain at 50 mg/kg, ip daily for 3 weeks measured 2 hrs after final injection; format: organism-based; parameters: dose 50 mg/kg, route intraperitoneal; conditions: in vivo
Mus musculus [22] = test: Toxicity in BALB/cByJ mouse assessed as weight loss at 50 mg/kg, ip daily for 3 weeks measured 2 hrs after final injection; format: organism-based; parameters: dose 50 mg/kg, route intraperitoneal; conditions: in vivo
[23] = Therapeutic index, ratio of cytotoxic TC50 for mouse HT22 cells to neuroprotective PD50 for mouse HT22 cells; format: cell-based, HT-22; conditions: read-out: TI
HT-22 [24] = test: Antioxidant activity in mouse HT22 cells assessed as prevention of glutamate-induced GSH depletion at 25 uM; format: functional, cell-based
Method in brief: (§4)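 HT22 cells were exposed to 10 mM glutamate plus compound (DMSO stock) for 8 h. Total glutathione (reduced plus oxidized) in the supernatant of the cell homogenate was measured with a glutathione reductase enzymatic recycling kit. GSH reacts with DTNB to give TNB, read at 405 nm.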

HT-22 [25] = test: Antioxidant activity in mouse HT22 cells assessed as prevention of glutamate-induced GSH depletion at 5 uM; format: functional, cell-based; method in brief: as §4
HT-22 [26] = test: Ratio of VK2 IC50 to 2-((4-Chlorobenzyl)amino)naphthalene-1,4-dione IC50 for prevention from glutamate-induced oxidative cell death in mouse HT22 cells; format: functional
HT-22 [27] = test: Antioxidant activity in mouse HT22 cells assessed as prevention of glutamate-induced GSH depletion at 50 uM; format: functional, cell-based; method in brief: as §4

Compound	PD50 (HT-22 [1]) [nM]	Activity (HT-22 [2])	Activity (HT-22 [3])	Activity (HT-22 [5])	Activity (HT-22 [6])	CC50 at 24 h [7] [µM]	Activity (HT-22 [8])	Activity (HT-22 [10])	Activity (HT-22 [11])	Activity [12]	Activity (HT-22 [13])	Activity (HT-22 [14])	Activity (HT-22 [15])	Activity (HT-22 [16])	Activity (Mus musculus [17])	Activity (Mus musculus [18])	inhibition [19]	inhibition [20]	Activity (Mus musculus [21])	Activity (Mus musculus [22])	other results
CC(C)=CCC/C(C)=C/CC/C(C)=C/CC/C(C)=C/CC1=C(C)C(=O)c2ccccc2C1=O [MENATETRENONE]	432	Active	inactive	Active	Active	> 100	Active	inactive	inactive	inactive	Active	inactive	inactive	inactive	–	–	–	–	–	–	inhibition [4]: Active; inhibition [9]: Active
O=C1C=C(NCc2ccccc2)C(=O)c2ccccc21	88	Active	inactive	Active	Active	> 100	Active	inactive	inactive	inactive	Active	inactive	inactive	inactive	Non-toxic	Non-toxic	Active	Active	Non-toxic	Non-toxic	selectivity ratio [23]: > 1140
Cc1c(C)c2c(c(C)c1O)CCC(C)(C(=O)O)O2 (centres undefined)	–	–	–	–	–	–	–	–	–	Active	inactive	–	–	–	–	–	–	–	–	–	Activity (HT-22 [24]): inactive
COC1=C(OC)C(=O)C(CCCCCCCCCCO)=C(C)C1=O	–	–	–	–	–	–	–	–	–	–	–	–	–	–	–	–	–	–	–	–	Activity (HT-22 [25]): inactive
O=C1C=C(NCc2cccc(Cl)c2)C(=O)c2ccccc21	31	Active	inactive	Active	Active	> 100	Active	inactive	inactive	inactive	Active	inactive	inactive	inactive	Non-toxic	Non-toxic	Active	Active	Non-toxic	Non-toxic	Ratio IC50 (HT-22 [26]): >10; selectivity ratio [23]: > 3230
CN1C(=O)C(Cc2c[nH]c3ccccc23)NC1=S (centres undefined)	–	–	–	–	–	–	–	–	–	–	–	–	–	–	–	–	–	–	–	–	Activity (HT-22 [27]): inactive
